Source: PubChem BioAssay (SRMLSC)
This is one part of a sample in which hits are shown more often than they occur.
HUVEC inhibit: inhibitors of HUVEC proliferation, primary screen, cell-based, 384-well; AID 648, 2007; CellTiter-Glo luminescence, 72 h; stronger effect = lower value; viability, % at 10 µM (by protocol); 86,000 compounds, 1.1% hits;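 active = viability at or below 30%; inactive = viability above 30%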
PTEN del growth: growth suppression of PTEN-null HCT116, primary screen, cell-based, CellTiter-Glo; HCT116 PTEN-null viability, 60 h; stronger effect = lower value; viability, % at 10 µM; 140,000 compounds, 1.2% hits;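 active = viability at or below a set limit, 4 SD under the median of all tested compounds, cut at about 3.7% in these data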;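 also: PTEN knockout HCT116 line with beta catenin targeted HCT116 as companion control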
bCat KO growth: primary screen for growth suppressors in beta-catenin knockout HCT116 cells (colon tumor, human). viability, % at 10 µM. HCT116 beta-catenin knockout viability, CellTiter-Glo, 60 h; stronger effect = lower value. 140,000 compounds, 1.5% hits;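 active = viability at or under a set limit, the compound median less 4 SD, cut at about 6% in these data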
H69AR inhibit: proliferation blockers of H69AR lung cancer cells, primary screen, cell-based, human, 86K library | H69AR lung tumor viability, ATP luminescence, 72 h; stronger effect = lower value | viability, % at 10 µM | 85,000 compounds, 6% hits | AID 598, 2007;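 active = viability at or below 40%; inactive = viability above 40%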;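 also: multidrug resistant small cell line overexpressing MRP-1 efflux transporter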
Fibroblast inh: antiproliferative effect on LL 47 fibroblasts – human, LL 47 cells, CellTiter-Glo luminescence, primary screen | 85,000 compounds, 1.1% hits | LL 47 human lung fibroblast viability, ATP luminescence; stronger effect = lower value | viability, % at 10 µM | AID 719, 2007;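 active = viability at or below 50% in the single dose screen; inactive = viability above 50%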;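 also: compound exposure lasted 72 h before the ATP readout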
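Assay system: human lung fibroblast line LL 47, low passage. Input: 1,150 fibroblasts seeded per well. Times: overnight cell rest, 72 h compound treatment at 37 °C. Evaluation: % viability of median cell-only signal. Technique: luminescent ATP detection, CellTiter-Glo. Control set: cell-only wells, no compound.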
A number is an active result; – = inactive; · = no result given.

SMILES	HUVEC inhibit	PTEN del growth	bCat KO growth	H69AR inhibit	Fibroblast inh
CCOCC(=O)Nc1cccc(C(=O)OCC)c1	–	–	–	21	–
CCOC(=O)C1=C(c2ccccc2)NC(=S)NC1c1cc([N+](=O)[O-])ccc1OC (centres undefined)	·	–	–	·	·
CCCc1cc(C(N)=O)c(NC(C)=O)s1	–	–	–	40	–
C=CCn1c(COc2ccc(F)cc2)nnc1SCC(=O)N1CC(=O)Nc2ccccc21	–	–	–	–	–
Oc1ccc(Oc2ncc(Cl)cc2Cl)cc1	–	–	–	–	–
Cn1c(NC(=O)c2cccc(Cn3cc(Cl)cn3)c2)nc2ccccc21	–	–	–	37	50
CCN1CCN(c2cc(C)c3cc(NC(=O)c4cncc(Br)c4)ccc3n2)CC1	23	1.2	1.0	–	–
O=C(c1cn(-c2ccccc2)nc1-c1cccs1)N(CCO)Cc1ccccc1	–	–	–	23.4	–
Cc1ccccc1NCc1ccc(O)c2ncccc12	–	–	–	–	–
CN(C)S(=O)(=O)c1ccc2[nH]cc(/C=C/c3nc4ccccc4c(=O)n3-c3ccccc3)c2c1	–	–	–	37	–
Cc1ccc(NC(=O)Cn2cnc3sc(C(=O)NCCN(C)C)c(C)c3c2=O)cc1Cl	8.3	–	–	–	–
O=C(Nc1ccc(Oc2ccccc2)cc1)C1CCCN(c2ncccn2)C1 (centres undefined)	–	–	–	39.6	–
Clc1ccc(-n2ncc3c(NCc4ccco4)ncnc32)cc1	–	–	–	12	–
Cn1nc(-c2ccc(Cl)cc2)nc2c(=O)n(C)c(=O)nc1-2	3.6	–	–	0.7	32
CSc1nnc2c3cc(F)ccc3n(Cc3ccccc3)c2n1	–	·	·	33	–
CCOc1cc(/C=N/N=C(N)N)ccc1OCc1ccc(Cl)cc1	·	1.2	1.3	·	·
Cc1ccc2c(CC(=O)NCc3ccco3)coc2c1C	–	–	–	27	–
N#C/C(=C\c1ccc(-c2cccc(C(F)(F)F)c2)o1)C(=O)Nn1cnnc1	·	–	–	·	·
CCN(CC)c1ccc(/C=N/NC(=O)Cc2cccs2)c(O)c1	·	–	5.2	·	·
Clc1ccc(C2C3=C(Nc4ncnn42)c2ccccc2CC3)cc1 (centres undefined)	–	–	–	13.4	–
O=C1c2ccccc2C(=O)C1c1ccnc2ccccc12	–	–	–	–	–
COc1cc(/C=C/C(=O)c2ccc(Cl)s2)cc(OC)c1O	·	–	4.5	·	·
CC(=O)Oc1ccc2c(C)cc(=O)oc2c1	–	–	–	–	–
CS(=O)(=O)c1ccc(Cl)c(NC(=O)CSc2nc3ccccc3c(=O)n2CCCN2CCOCC2)c1	·	–	–	·	·
CCOc1cc(S(=O)(=O)NCc2ccc(OC)cc2)c(OCC)cc1-n1cnnn1	–	–	–	21.6	–
SMILES	HUVEC inhibit	PTEN del growth	bCat KO growth	H69AR inhibit	Fibroblast inh
COc1ccccc1CNC(=O)C(NC(=O)C1CCCCC1)C(C)C (centres undefined)	–	·	·	–	–
CC1(C)NC(=O)N(CCCOc2ccc3c(c2)CCC3)C1=O	–	–	–	·	–
Cc1cc2c3c(c1)C1(C(=O)N3C(C)(C)CC2C)C(C#N)=C(N)Oc2cc(O)ccc21 (centres undefined)	–	–	–	–	–
CN1CCN(C2=Cc3cc(Cl)ccc3Sc3cc(F)ccc32)CC1	4.9	–	1.3	–	–
COc1ccc(Cn2c(SCc3ccc(C)cc3)nc3cc(OC)c(OC)cc3c2=N)cc1Cl	·	1.2	1.2	·	·
CCn1c2ccccc2c2cc(/C=N/n3cnnc3)ccc21	–	–	–	–	–
N#CC1=C(N)Oc2cc(N)ccc2C1C1CCCCC1 (centres undefined)	–	–	–	23.6	–
Cc1nc2c(c(=O)n1CC1CCCO1)c1nc3ccccc3nc1n2Cc1ccc2c(c1)OCO2 (centres undefined)	–	·	·	40	–
CCOc1cc(/C=N/N=C(/N)c2nonc2N)cc(Br)c1OCc1ccc(Cl)cc1	22	–	–	18	29
O=C(COc1ccccc1)OCc1cc2ccccc2[nH]c1=O	–	–	–	–	–
CC1CC(C)CN(S(=O)(=O)c2ccc(C(=O)Nc3nnc(-c4cccs4)o3)cc2)C1 (centres undefined)	4.2	–	–	–	–
COc1cc2cc(C(c3nnnn3C3CCCC3)N3CCCCC3)c(=O)[nH]c2cc1OC (centres undefined)	–	–	–	–	–
Cc1nc(-n2ncc(C#N)c2N)c2c3c(sc2n1)CCC3	–	2.0	–	–	–
O=C(c1ccccc1)c1nn(-c2ccccc2)c(=O)cc1C(F)(F)F	·	–	–	·	·
OC(CNc1ccccc1)COc1ccc(OCC(O)CNc2ccccc2)cc1 (centres undefined)	·	1.6	1.7	·	·
COc1ccccc1/C=N/n1c(C)nnc1-n1nc(C)cc1C	–	–	–	–	–
CC1=C/C(=C\c2ccc3c(c2)OCO3)C(=O)S1	–	–	–	–	–
CC1CCCN(S(=O)(=O)c2ccc(C(=O)Nc3nnc(-c4ccccc4Cl)o3)cc2)C1 (centres undefined)	3.9	–	–	30.8	46.6
Cc1cccc(N(CC(=O)NC2CCCC2)C(=O)c2c(C)noc2C)c1	–	–	–	–	–
CCN(CC)c1ccc2cc(C(=O)Nc3ccccn3)c(=O)oc2c1	–	–	–	–	–
O=C(CCNc1ccc(F)c(Cl)c1)c1ccco1	–	–	2.2	1.8	–
CCOC(=O)c1cccc(NC(=O)c2cccnc2)c1	–	–	–	31	·
O=C(/C=C/c1ccccc1)NNC(=O)c1cccnc1	·	–	–	·	·
COc1ccccc1-c1nnc(NC(=O)c2ccccc2F)o1	–	–	–	1.9	–
c1ccc(-c2cc(-c3nc4ccccc4[nH]3)c3ccccc3n2)cc1	·	–	–	·	·
SMILES	HUVEC inhibit	PTEN del growth	bCat KO growth	H69AR inhibit	Fibroblast inh
Cc1ccc2c(C)c(C(=O)N(Cc3cccs3)C3CCS(=O)(=O)C3)oc2c1 (centres undefined)	–	–	–	–	–
CCc1ccc(C2C(C#N)=C(N)C(C#N)(C#N)C3=CCC(C(C)(C)C)CC32)cc1 (centres undefined)	2.3	–	–	–	–
COc1ccccc1N1CCN(CC(=O)Nc2cc(F)ccc2C)CC1	–	–	–	–	–
CC(C)CN(CC(C)C)C(=S)NC1CCCCC1	·	–	–	·	·
Fc1ccc(-c2cc(C(F)(F)F)nc(NCc3cccs3)n2)cc1	·	–	–	·	·
Cc1cc(NCCCN2CCOCC2)n2ncc(-c3ccccc3)c2n1	–	–	–	25.8	–
CCOc1ccc(CN(C(=O)c2oc3cc(C)ccc3c2C)C2CCS(=O)(=O)C2)cc1 (centres undefined)	–	–	–	11	–
CCOc1ccc(C(=O)CCN2CCCCC2)cc1	–	–	–	–	–
CC1N=C2c3ccccc3N=C(SCc3cc(=O)n4ccccc4n3)N2C1=O (centres undefined)	–	·	·	–	–
